Results taken from ChEMBL document CHEMBL5661979, “Pharmacological inhibition of BMK1 suppresses tumor growth through promyelocytic leukemia protein” (Cancer Cell, 2010).
The source made the active and inactive calls. The rule behind the calls is not given here.

Columns and labels:
[1] = molecular target: Cyclin-dependent kinase 10 (Homo sapiens, UniProt Q15131); experiment: Inhibition of CDK10 in human HeLa cells lysate pre incubated for 15 mins followed by ATP acyl phosphate probe addition and measured after 10 mins by LC-MS/MS analysis; assay type: subcellular
Summary of the method: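 KiNativ profiling in HeLa lysate (5 mg/mL total protein). Lysate incubated 15 min with inhibitor at 50, 10, 2, 0.8 or 0 μM. ATP or ADP acylphosphate probe then added (5 μM final) and reacted 10 min. Reaction stopped with urea and analysed by targeted MS, using up to four fragment ions per kinase peptide-probe conjugate. % inhibition taken against untreated lysate. Run in duplicate.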

[2] = molecular target: Serine/threonine-protein kinase LATS1 (Homo sapiens, UniProt O95835); experiment: Inhibition of LATS1 in human HeLa cells lysate pre incubated for 15 mins followed by ATP acyl phosphate probe addition and measured after 10 mins by LC-MS/MS analysis; assay type: subcellular
[3] = molecular target: Mitogen-activated protein kinase kinase kinase 7 (Homo sapiens, UniProt O43318); experiment: Inhibition of TAK1 in human HeLa cells lysate pre incubated for 15 mins followed by ATP acyl phosphate probe addition and measured after 10 mins by LC-MS/MS analysis; assay type: subcellular
[4] = Inhibition of PCTAIRE2/PCTAIRE3 in human HeLa cells lysate pre incubated for 15 mins followed by ADP acyl phosphate probe addition and measured after 10 mins by LC-MS/MS analysis; assay type: subcellular
[5] = molecular target: Dual specificity protein kinase CLK3 (Homo sapiens, UniProt P49761); experiment: Inhibition of CLK3 in human HeLa cells lysate at 50 uM pre incubated for 15 mins followed by ADP acyl phosphate probe addition and measured after 10 mins by LC-MS/MS analysis relative to control; assay type: subcellular; conditions: time 25.0 min
[6] = molecular target: Epidermal growth factor receptor (Homo sapiens, UniProt P00533); experiment: Inhibition of EGFR in human HeLa cells lysate at 10 uM pre incubated for 15 mins followed by ADP acyl phosphate probe addition and measured after 10 mins by LC-MS/MS analysis relative to control; assay type: subcellular; conditions: time 25.0 min
[7] = molecular target: T1, Serine/threonine-protein kinase D3 (Homo sapiens) (UniProt O94806); experiment: Inhibition of PKD3 in human HeLa cells lysate at 10 uM pre incubated for 15 mins followed by ADP acyl phosphate probe addition and measured after 10 mins by LC-MS/MS analysis relative to control; assay type: subcellular; conditions: time 25.0 min
T1 sequence (whole entry): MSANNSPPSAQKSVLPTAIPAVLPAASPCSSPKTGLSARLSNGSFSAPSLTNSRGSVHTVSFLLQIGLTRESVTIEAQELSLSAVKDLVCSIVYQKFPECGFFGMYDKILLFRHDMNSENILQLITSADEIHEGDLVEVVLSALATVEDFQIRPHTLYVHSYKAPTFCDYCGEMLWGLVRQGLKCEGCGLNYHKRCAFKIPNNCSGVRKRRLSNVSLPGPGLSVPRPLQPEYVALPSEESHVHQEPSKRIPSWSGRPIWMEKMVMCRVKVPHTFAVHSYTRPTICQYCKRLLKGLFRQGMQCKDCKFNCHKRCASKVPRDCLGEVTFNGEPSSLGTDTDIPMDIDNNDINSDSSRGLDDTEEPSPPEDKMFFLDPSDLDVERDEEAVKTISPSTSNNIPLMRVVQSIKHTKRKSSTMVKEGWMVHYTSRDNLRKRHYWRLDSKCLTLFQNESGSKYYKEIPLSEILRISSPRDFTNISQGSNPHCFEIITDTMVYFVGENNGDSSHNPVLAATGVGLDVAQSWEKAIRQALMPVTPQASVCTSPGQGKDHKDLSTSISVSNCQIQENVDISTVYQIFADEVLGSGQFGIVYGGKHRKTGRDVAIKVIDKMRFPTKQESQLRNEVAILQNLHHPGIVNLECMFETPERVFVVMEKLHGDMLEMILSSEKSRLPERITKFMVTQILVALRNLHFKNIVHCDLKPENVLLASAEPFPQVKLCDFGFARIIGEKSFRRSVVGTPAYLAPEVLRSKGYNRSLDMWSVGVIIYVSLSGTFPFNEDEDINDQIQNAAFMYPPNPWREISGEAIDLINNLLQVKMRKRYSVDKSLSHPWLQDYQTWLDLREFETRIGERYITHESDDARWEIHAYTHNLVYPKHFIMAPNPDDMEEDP

[8] = molecular target: Calcium/calmodulin-dependent protein kinase type II subunit delta (Homo sapiens, UniProt Q13557); experiment: Inhibition of CAMK2d in human HeLa cells lysate at 10 uM pre incubated for 15 mins followed by ATP acyl phosphate probe addition and measured after 10 mins by LC-MS/MS analysis relative to control; assay type: subcellular; conditions: time 25.0 min
Summary of the method: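 KiNativ-type profiling in HeLa lysate (5 mg/mL total protein). Lysate preincubated 15 min with inhibitor at 50, 10, 2, 0.8 or 0 μM, then ATP or ADP acylphosphate probe added (5 μM final) for 10 min. Reaction stopped with urea and analysed by targeted MS, using up to four fragment ions per kinase peptide-probe conjugate. % inhibition calculated against untreated lysate. Duplicate reactions.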

[9] = molecular target: T2, Dual specificity mitogen-activated protein kinase kinase 6 (Homo sapiens) (UniProt P52564); experiment: Inhibition of MAP2K6 in human HeLa cells lysate at 10 uM pre incubated for 15 mins followed by ATP acyl phosphate probe addition and measured after 10 mins by LC-MS/MS analysis relative to control; assay type: subcellular; conditions: time 25.0 min
T2 sequence (whole entry): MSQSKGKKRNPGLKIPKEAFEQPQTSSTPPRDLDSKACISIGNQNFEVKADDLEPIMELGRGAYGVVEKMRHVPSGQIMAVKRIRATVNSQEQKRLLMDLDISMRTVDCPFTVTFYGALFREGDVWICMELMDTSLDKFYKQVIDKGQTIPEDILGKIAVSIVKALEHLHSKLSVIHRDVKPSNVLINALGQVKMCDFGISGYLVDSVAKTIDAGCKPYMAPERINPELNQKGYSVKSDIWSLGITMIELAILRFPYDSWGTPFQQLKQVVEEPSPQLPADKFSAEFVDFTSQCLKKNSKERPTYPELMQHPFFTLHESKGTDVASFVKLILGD

[10] = tested on: HeLa; experiment: Antitumor activity against human HeLa cells xenografted in NOD/SCID mouse assessed as reduction tumor growth at 50 mg/kg, ip administered on day 7 post implantation measured after 28 days; assay type: functional, organism-based; conditions: time 21.0 day
Summary of the method: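 HeLa cells (5×10^5, in DMEM) were injected s.c. into the right flank of 6-week-old Nod/Scid mice on day 0. Dosing was 50 mg/kg i.p. twice daily, starting on day 1, 7 or 14 and continuing to day 28; controls received carrier. 6 mice per treated group. Tumors were measured every 2–3 days.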

Serine/threonine-protein kinase LATS1, sequence (O95835 whole entry): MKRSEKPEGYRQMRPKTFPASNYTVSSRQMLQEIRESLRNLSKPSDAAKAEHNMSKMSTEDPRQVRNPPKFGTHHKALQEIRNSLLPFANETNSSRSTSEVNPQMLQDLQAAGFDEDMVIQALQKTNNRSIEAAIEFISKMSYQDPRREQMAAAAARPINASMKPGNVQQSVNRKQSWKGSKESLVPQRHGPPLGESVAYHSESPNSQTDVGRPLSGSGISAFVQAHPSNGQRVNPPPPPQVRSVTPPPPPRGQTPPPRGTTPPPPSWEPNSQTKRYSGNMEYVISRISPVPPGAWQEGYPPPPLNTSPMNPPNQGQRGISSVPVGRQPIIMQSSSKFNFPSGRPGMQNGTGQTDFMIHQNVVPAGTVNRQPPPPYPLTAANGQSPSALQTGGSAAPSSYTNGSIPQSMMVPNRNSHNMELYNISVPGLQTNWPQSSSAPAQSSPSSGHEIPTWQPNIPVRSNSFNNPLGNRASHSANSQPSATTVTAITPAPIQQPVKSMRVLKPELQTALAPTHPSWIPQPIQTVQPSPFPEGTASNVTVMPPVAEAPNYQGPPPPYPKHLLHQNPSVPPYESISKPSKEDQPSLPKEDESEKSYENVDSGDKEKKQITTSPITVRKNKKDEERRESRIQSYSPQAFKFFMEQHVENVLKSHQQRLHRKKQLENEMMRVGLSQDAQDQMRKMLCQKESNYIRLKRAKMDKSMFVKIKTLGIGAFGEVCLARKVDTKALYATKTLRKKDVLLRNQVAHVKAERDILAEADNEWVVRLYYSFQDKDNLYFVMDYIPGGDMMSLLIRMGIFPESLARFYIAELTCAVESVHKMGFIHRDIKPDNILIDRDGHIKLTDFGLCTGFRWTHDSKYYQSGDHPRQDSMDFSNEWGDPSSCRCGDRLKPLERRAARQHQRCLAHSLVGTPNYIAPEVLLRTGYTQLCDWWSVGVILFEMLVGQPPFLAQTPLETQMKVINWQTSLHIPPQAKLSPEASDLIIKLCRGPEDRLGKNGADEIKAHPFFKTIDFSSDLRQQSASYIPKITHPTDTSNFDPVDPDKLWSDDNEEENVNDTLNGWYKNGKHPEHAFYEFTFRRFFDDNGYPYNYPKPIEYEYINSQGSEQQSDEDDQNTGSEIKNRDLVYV
Epidermal growth factor receptor, sequence (P00533 whole entry): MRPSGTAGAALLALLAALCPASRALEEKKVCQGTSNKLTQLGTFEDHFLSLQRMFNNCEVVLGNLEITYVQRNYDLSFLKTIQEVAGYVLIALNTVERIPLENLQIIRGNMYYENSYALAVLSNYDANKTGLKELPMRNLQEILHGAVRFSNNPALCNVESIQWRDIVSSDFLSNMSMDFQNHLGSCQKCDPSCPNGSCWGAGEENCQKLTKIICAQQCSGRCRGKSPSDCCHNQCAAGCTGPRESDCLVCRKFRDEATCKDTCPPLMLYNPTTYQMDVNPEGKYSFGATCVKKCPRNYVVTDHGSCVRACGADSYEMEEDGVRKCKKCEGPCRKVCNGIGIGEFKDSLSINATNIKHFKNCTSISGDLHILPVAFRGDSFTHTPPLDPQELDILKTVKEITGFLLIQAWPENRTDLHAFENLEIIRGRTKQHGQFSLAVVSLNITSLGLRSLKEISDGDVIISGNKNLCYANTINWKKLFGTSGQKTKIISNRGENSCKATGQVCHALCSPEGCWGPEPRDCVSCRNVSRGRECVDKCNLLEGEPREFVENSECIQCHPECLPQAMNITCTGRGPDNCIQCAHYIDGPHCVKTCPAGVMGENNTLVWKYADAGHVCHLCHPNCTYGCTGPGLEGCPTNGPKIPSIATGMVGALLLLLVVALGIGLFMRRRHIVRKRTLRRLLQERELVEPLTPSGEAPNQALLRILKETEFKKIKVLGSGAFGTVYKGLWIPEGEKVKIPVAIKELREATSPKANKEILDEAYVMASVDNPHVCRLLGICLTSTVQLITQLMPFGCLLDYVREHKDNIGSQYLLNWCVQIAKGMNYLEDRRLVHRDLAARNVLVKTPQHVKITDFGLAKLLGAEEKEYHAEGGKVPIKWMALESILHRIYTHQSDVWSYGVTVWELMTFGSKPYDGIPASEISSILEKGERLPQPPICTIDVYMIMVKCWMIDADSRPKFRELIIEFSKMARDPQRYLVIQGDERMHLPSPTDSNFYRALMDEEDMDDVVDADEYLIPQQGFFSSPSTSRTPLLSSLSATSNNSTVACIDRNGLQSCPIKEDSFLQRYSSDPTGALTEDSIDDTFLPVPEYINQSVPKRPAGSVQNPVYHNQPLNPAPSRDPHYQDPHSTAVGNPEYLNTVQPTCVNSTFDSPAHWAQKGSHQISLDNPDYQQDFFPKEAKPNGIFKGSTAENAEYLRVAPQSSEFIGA
Calcium/calmodulin-dependent protein kinase type II subunit delta, sequence (Q13557 whole entry, the tested form may be a part): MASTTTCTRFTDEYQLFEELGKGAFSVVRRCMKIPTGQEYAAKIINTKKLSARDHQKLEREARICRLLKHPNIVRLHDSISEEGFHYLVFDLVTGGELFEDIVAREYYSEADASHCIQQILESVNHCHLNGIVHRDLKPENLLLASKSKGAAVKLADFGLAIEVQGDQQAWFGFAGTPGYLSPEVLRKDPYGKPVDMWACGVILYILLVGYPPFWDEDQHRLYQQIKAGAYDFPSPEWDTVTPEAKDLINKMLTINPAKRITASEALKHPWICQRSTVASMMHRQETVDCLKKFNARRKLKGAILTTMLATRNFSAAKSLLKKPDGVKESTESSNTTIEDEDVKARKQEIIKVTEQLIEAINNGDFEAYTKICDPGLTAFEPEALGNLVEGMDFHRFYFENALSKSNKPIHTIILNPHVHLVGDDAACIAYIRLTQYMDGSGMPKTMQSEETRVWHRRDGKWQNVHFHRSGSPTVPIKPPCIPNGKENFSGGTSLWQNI
Cyclin-dependent kinase 10, sequence (Q15131 whole entry, the tested form may be a part): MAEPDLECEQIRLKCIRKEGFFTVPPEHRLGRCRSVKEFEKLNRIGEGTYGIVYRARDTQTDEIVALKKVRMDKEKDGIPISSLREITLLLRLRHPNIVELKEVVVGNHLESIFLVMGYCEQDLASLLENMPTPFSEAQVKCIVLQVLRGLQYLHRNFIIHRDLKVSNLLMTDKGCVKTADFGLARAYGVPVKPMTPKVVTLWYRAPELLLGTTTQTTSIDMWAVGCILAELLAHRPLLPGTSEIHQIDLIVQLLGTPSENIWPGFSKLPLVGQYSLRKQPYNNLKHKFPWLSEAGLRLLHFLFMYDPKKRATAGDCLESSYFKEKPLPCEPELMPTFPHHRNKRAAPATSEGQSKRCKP
Mitogen-activated protein kinase kinase kinase 7, sequence (O43318 whole entry): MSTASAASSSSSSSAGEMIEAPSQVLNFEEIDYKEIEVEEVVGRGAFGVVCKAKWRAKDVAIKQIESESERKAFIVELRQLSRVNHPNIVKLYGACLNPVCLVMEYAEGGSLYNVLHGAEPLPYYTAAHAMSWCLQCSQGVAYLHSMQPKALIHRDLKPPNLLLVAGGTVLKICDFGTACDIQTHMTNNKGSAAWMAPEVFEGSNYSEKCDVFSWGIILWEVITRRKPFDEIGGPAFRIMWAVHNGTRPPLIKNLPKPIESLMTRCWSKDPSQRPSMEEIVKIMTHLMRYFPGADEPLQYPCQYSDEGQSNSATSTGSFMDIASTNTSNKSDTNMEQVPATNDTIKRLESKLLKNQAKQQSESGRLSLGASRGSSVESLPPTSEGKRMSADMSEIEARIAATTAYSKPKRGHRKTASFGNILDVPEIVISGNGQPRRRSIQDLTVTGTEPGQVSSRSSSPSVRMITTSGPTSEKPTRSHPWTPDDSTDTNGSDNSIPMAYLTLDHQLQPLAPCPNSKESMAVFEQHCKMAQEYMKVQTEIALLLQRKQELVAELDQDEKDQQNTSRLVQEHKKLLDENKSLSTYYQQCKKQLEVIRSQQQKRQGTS
Dual specificity protein kinase CLK3, sequence (P49761 whole entry, looked up): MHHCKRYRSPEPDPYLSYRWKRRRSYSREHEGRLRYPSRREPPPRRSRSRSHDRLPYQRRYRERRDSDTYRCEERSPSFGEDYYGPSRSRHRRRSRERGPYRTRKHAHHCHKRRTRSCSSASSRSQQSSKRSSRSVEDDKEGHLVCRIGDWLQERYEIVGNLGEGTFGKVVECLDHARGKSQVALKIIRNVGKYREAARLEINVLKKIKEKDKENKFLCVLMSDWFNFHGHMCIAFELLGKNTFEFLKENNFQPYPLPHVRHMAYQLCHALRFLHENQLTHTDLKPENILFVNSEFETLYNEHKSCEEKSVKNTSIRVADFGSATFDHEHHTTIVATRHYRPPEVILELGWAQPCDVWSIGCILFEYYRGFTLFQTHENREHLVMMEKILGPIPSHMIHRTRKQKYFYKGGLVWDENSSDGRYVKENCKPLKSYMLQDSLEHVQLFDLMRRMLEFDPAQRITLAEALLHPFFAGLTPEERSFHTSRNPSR

## CCOc1cc(N2CCC(O)CC2)ccc1Nc1ncc2c(n1)N(C)c1ccccc1C(=O)N2C
[1]
  IC50: > 50 µM
[2]
  IC50: > 50 µM
[3]
  IC50: > 50 µM
[4]
  IC50: > 50 µM
[5]
  inhibition: 32.6%
[6]
  inhibition: 9.9%
[7]
  inhibition: -6%
[8]
  inhibition: 3.2%
[9]
  inhibition: -9%
[10]
  Activity: Active
